# According to ChEMBL document CHEMBL1151238, “New stilbene derivatives from Calligonum leucocladum” (2004):
# Key:
# Assay type in all cases: functional
# Staphylococcus aureus [1] = assay: Antimicrobial activity against methicillin-resistant Staphylococcus aureus 8 after 24 hrs
# Method in brief: (§1)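 Overnight 37 °C Mueller-Hinton broth cultures of clinical isolates or strain COL were diluted in 0.85% NaCl and spotted by inoculator at about 10⁶ cfu/mL. Plates were held 37 °C for 24 h. MIC was taken as the lowest concentration giving complete growth inhibition.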
# Staphylococcus aureus [2] = assay: Antimicrobial activity against methicillin-resistant Staphylococcus aureus 1 after 24 hrs; method in brief: as §1
# Staphylococcus aureus [3] = assay: Antimicrobial activity against methicillin-resistant Staphylococcus aureus 2 after 24 hrs; method in brief: as §1
# Staphylococcus aureus [4] = assay: Antimicrobial activity against methicillin-resistant Staphylococcus aureus COL after 24 hrs; method in brief: as §1
# [5] = DPPH radical scavenging activity assessed as ratio of absorbance at 20 uM relative to L-cysteine
# Method in brief: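 Test compound at 20 μM in ethanolic solution, mixed with ethanol, 50 mM MES buffer (pH 5.5) and 0.5 mM DPPH in ethanol. Decrease in absorbance at 517 nm read after 30 min. L-Cysteine served as reference. Value given as the ratio of absorbance between L-cysteine and test compound.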
# Staphylococcus aureus [6] = assay: Antimicrobial activity against methicillin-resistant Staphylococcus aureus 5 after 24 hrs; method in brief: as §1
# Staphylococcus aureus [7] = assay: Antimicrobial activity against methicillin-resistant Staphylococcus aureus 4 after 24 hrs; method in brief: as §1
# Staphylococcus aureus [8] = assay: Antimicrobial activity against methicillin-resistant Staphylococcus aureus 12 after 24 hrs; method in brief: as §1
Compound,MIC (Staphylococcus aureus [1]),MIC (Staphylococcus aureus [2]),MIC (Staphylococcus aureus [3]),MIC (Staphylococcus aureus [4]),Ratio [5],MIC (Staphylococcus aureus [6]),MIC (Staphylococcus aureus [7]),MIC (Staphylococcus aureus [8])
O=C(OC[C@H]1O[C@@H](Oc2cc(O)cc(/C=C/c3ccc(O)cc3)c2)[C@H](O)[C@@H](O)[C@@H]1O)c1cc(O)c(O)c(O)c1,125 µg/mL,125 µg/mL,125 µg/mL,> 250 µg/mL,1.3,> 250 µg/mL,125 µg/mL,250 µg/mL
CC(=O)O[C@@H]1CO[C@@H](Oc2cc(O)cc(/C=C/c3ccc(O)cc3)c2)[C@H](O)[C@H]1O,,,,,0.2,,,
OC[C@H]1O[C@@H](Oc2cc(O)cc(/C=C/c3ccc(O)cc3)c2)[C@H](O)[C@@H](O)[C@@H]1O,,,,,0.54,,,
OC[C@H]1O[C@@H](Oc2cc(O)cc(/C=C/c3ccccc3)c2)[C@H](O)[C@@H](O)[C@@H]1O,,,,,0.14,,,
Oc1ccc(/C=C/c2cc(O)cc(O[C@@H]3OC[C@@H](O)[C@H](O)[C@H]3O)c2)cc1,,,,,0.42,,,
Cc1onc(-c2ccccc2)c1C(=O)N[C@@H]1C(=O)N2[C@@H]1SC(C)(C)[C@@H]2C(=O)O [OXACILLIN],256 µg/mL,512 µg/mL,256 µg/mL,512 µg/mL,,256 µg/mL,256 µg/mL,512 µg/mL
Oc1cc(O)cc(/C=C/c2ccccc2)c1 [PINOSYLVIN],> 250 µg/mL,> 250 µg/mL,> 250 µg/mL,125 µg/mL,0.52,125 µg/mL,> 250 µg/mL,> 250 µg/mL
Oc1ccc(/C=C/c2cc(O)cc(O)c2)cc1 [RESVERATROL],> 250 µg/mL,> 250 µg/mL,> 250 µg/mL,> 250 µg/mL,1.77,> 250 µg/mL,> 250 µg/mL,> 250 µg/mL
